Data from ChEMBL document CHEMBL4431315, “Jatrophane Diterpenoids as Modulators of P-Glycoprotein-Dependent Multidrug Resistance (MDR): Advances of Structure-Activity Relationships and Discovery of Promising MDR Reversal Agents” (J Med Chem, 2016).
Activity calls are given as the source filed them. The calls are words filed in the database; no cut-off is given here.

Tests used:
[1] = biological target: T1, ATP-dependent translocase ABCB1 (Homo sapiens, UniProt P08183); test: Inhibition of P-gp mediated efflux in adriamycin-resistant human HepG2 cells assessed as intracellular rhodamine-123 accumulation at 10 uM incubated in dark condition for 90 mins by flow cytometry relative to control; assay type: cell-based
T1 sequence (P08183 whole entry): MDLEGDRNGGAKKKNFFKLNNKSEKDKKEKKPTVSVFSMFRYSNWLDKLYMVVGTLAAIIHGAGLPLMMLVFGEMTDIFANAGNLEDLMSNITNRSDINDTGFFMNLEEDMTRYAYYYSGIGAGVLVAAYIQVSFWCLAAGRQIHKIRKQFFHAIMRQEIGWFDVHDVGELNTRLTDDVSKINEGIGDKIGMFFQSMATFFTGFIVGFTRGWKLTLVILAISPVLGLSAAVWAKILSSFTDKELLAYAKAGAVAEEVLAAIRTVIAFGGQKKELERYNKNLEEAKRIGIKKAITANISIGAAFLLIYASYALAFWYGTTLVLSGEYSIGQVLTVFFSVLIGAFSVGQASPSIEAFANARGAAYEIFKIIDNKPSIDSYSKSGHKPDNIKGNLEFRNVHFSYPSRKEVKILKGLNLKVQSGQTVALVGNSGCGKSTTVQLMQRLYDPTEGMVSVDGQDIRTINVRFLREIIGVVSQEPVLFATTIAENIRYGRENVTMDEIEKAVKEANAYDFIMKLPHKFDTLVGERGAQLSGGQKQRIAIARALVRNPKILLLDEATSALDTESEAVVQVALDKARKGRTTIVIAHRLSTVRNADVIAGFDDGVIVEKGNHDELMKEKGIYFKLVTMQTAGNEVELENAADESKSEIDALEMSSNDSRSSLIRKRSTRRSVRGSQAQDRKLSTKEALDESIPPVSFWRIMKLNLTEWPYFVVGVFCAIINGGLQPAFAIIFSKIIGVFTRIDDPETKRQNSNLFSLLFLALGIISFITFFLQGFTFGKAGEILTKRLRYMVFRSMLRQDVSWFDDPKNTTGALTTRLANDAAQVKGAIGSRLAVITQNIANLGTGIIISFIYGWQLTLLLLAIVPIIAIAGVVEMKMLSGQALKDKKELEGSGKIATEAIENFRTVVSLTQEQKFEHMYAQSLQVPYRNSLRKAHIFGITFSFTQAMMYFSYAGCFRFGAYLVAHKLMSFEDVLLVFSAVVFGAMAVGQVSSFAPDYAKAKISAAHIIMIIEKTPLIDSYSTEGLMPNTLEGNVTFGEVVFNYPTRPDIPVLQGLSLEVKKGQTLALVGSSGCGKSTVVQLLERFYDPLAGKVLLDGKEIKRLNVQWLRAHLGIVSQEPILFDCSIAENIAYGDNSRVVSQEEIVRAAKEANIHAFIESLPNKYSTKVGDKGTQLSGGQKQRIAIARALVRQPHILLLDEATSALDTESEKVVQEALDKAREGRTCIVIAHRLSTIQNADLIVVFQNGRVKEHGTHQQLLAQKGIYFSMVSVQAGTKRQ
Method in brief: (§1)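 HepG2/ADR cells seeded at 5 × 10^5/well and given compound plus 10 μM Rho123 in the dark at 37 °C for 90 min. Cells washed twice in ice-cold PBS, resuspended in PBS, read by flow cytometry in FL1 (Em 525 nm). Fold of control = (treated fluorescence − background)/(Rho123-only fluorescence − background).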

[2] = biological target: T1, ATP-dependent translocase ABCB1; test: Inhibition of P-gp mediated efflux in adriamycin-resistant human HepG2 cells assessed as intracellular rhodamine-123 accumulation at 1 uM incubated in dark condition for 90 mins by flow cytometry; assay type: cell-based; method in brief: as §1
[3] = tested on: HepG2; test: Cytotoxicity against adriamycin-resistant human HepG2 cells assessed as inhibition of cell proliferation after 48 hrs by MTT assay; assay type: functional, cell-based; conditions: HepG2, 48 h
Method in brief: (§2)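 Seeded at 5 × 10^3 cells/well with graded compound levels, DMSO as negative control, 48 h. MTT added for 4 h, formazan dissolved in DMSO, OD read at 570 nm (reference 630 nm). IC50 by nonlinear regression; triplicate samples.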

[4] = tested on: NCI/ADR-RES; test: Intrinsic cytotoxicity against human MCF7/ADR cells assessed as inhibition of cell proliferation after 48 hrs by MTT assay; assay type: cell-based; method in brief: as §2
[5] = Cytotoxicity against HLF cells assessed as inhibition of cell proliferation after 48 hrs by MTT assay; assay type: cell-based; conditions: Homo sapiens; method in brief: as §2
[6] = biological target: T1, ATP-dependent translocase ABCB1; test: Inhibition of P-gp mediated efflux in adriamycin-resistant human HepG2 cells assessed as intracellular rhodamine-123 accumulation at 0.125 to 10 uM incubated in dark condition for 90 mins by flow cytometry; assay type: cell-based; method in brief: as §1
[7] = tested on: HepG2; test: Multidrug resistance reversal activity in adriamycin-resistant human HepG2 cells xenografted in nude BALB/c mouse assessed as tumor growth inhibition at 10 mg/kg, ip administered 2 hrs prior to ADR dosing at 5 mg/kg, ip on day 0/3/6 measured every day during compound dosing; assay type: functional
Method in brief: (§3)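 Female BALB/c nude mice, 5 weeks old, implanted s.c. in the right flank with 1 × 10^7 HepG2/ADR cells. At about 60 mm3, randomized into groups of seven and dosed ip on days 0, 3, 6: compound 10 mg/kg given 2 h before ADR 5 mg/kg. Controls got saline with 0.5% DMSO and 5% Kolliphor HS 15. Tumor size and body weight measured daily; survival tracked. IR from mean tumor weights; Student's t test, P < 0.05.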

[8] = Half life in Sprague-Dawley rat liver microsomes at 100 uM by HPLC-UV analysis; assay type: ADME, Microsome
[9] = tested on: HepG2; test: Multidrug resistance reversal activity in adriamycin-resistant human HepG2 cells xenografted in nude BALB/c mouse assessed as increase in mouse survival at 10 mg/kg, ip administered 2 hrs prior to ADR dosing at 5 mg/kg, ip on day 0/3/6 measured every day during compound dosing; assay type: functional, organism-based; method in brief: as §3
[10] = Metabolic stability in Sprague-Dawley rat liver microsomes assessed as rate constant at 100 uM by HPLC-UV analysis; assay type: ADME, Microsome
Method in brief: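 Rat liver microsomes at 1 mg protein/mL final, compound at 100 μM final (from a 10 mM CH3CN stock), in 100 mM PBS with 3.0 mM MgCl2 and 1.0 mM NADPH, pH 7.4, 37 °C. Sampled at 0 to 180 min and stopped with ice-cold CH3CN. Control run without NADPH. Centrifuged supernatants analysed by HPLC-UV; three independent experiments in triplicate.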

[11] = biological target: T1, ATP-dependent translocase ABCB1; test: Inhibition of P-gp mediated efflux in adriamycin-resistant human HepG2 cells assessed as intracellular rhodamine-123 accumulation at 2 uM incubated in dark condition for 90 mins by flow cytometry relative to control; assay type: cell-based; method in brief: as §1
[12] = biological target: T1, ATP-dependent translocase ABCB1; test: Inhibition of P-gp mediated efflux in adriamycin-resistant human HepG2 cells assessed as intracellular rhodamine-123 accumulation at 0.125 uM incubated in dark condition for 90 mins by flow cytometry relative to control; assay type: cell-based; method in brief: as §1

## CC(=O)O[C@@H]1C[C@@H](OC(=O)c2ccccc2)/C(C)=C/[C@H]2[C@@H](OC(=O)c3ccccc3)[C@@H](C)[C@H](OC(=O)c3ccccc3)[C@]2(OC(C)=O)[C@H](O)[C@](C)(O)/C=C/C1(C)C
[1]
  INH: Active
[2]
  INH: Active
[3]
  IC50: > 150 µM
[4]
  IC50: 64.2 µM

## CC(=O)O[C@@H]1C[C@@H](OC(=O)c2ccccc2)/C(C)=C/[C@H]2[C@@H](OC(=O)c3ccccc3)[C@@H](C)[C@H](OC(C)=O)[C@]2(OC(C)=O)C(=O)[C@](C)(O)/C=C/C1(C)C
[1]
  INH: Active
[5]
  IC50: > 100 µM
[3]
  IC50: > 150 µM
[4]
  IC50: > 150 µM

## CC(=O)O[C@@H]1[C@@H](O)C(=O)/C(C)=C/C2=C[C@@H](C)[C@H](O)[C@]2(OC(C)=O)[C@H](O)/C(C)=C/CC1(C)C
[6]
  INH: Not Active

## CC(=O)O[C@@H]1C[C@@H](OC(=O)c2ccccc2)/C(C)=C/[C@H]2[C@@H](OC(=O)c3ccccc3)[C@@H](C)[C@H](O)[C@]2(OC(C)=O)[C@H](O)[C@](C)(O)CCC1(C)C
[7]
  TGI: 62.89%
[8]
  half-life at 100 µM: 14.4 h
[1]
  INH: Active
[9]
  Activity: Active
[5]
  IC50: > 100 µM
[2]
  INH: Active
[3]
  IC50: > 150 µM
[10]
  k el at 100 µM: 1.33e-05 s⁻¹
[4]
  IC50: > 150 µM
[11]
  FC: 2.74
[12]
  FC: 1.34

## CC(=O)O[C@@H]1C[C@@H](OC(=O)c2ccccc2)/C(C)=C/[C@H]2[C@@H](OC(=O)c3ccccc3)[C@@H](C)[C@H](O)[C@]2(OC(C)=O)[C@H](O)[C@](C)(O)/C=C/C1(C)C
[1]
  INH: Active
[2]
  INH: Active
[3]
  IC50: > 150 µM
[4]
  IC50: > 150 µM
[11]
  FC: 2.8
[12]
  FC: 1.32

## CC(=O)O[C@@H]1C[C@@H](OC(=O)c2ccccc2)/C(C)=C/[C@H]2[C@@H](OC(=O)c3ccccc3)[C@@H](C)[C@H](OS(=O)(=O)c3ccc(C)cc3)[C@]2(OC(C)=O)[C@H](O)[C@](C)(O)/C=C/C1(C)C
[1]
  INH: Active
[5]
  IC50: > 100 µM
[3]
  IC50: > 150 µM
[4]
  IC50: > 150 µM

## COc1cc2c(cc1OC)CN(CCc1ccc(NC(=O)c3cc(OC)c(OC)cc3NC(=O)c3cnc4ccccc4c3)cc1)CC2
[8]
  half-life at 100 µM: 3.5 h
[1]
  INH: Active
[5]
  IC50: 16.7 µM
[2]
  INH: Not Active
[3]
  IC50: 37.2 µM
[10]
  k el at 100 µM: 5.5e-05 s⁻¹
[4]
  IC50: 13.1 µM
[11]
  FC: 2.97
[12]
  FC: 1.04

## CC(=O)O/C1=C(\C)[C@@H](O)[C@H]2[C@@H](OC(=O)c3ccccc3)[C@@H](C)[C@H](O)[C@]2(O)[C@H](O)/C(C)=C/CC(C)(C)[C@H](OC(C)=O)[C@H]1OC(C)=O
[6]
  INH: Not Active

## C[C@]12CC[C@H]3[C@@H](CCC4=CC(=O)CC[C@@]43C)[C@@H]1CC[C@@H]2O [TESTOSTERONE]
[10]
  k el at 100 µM: 0.00444 s⁻¹

## CC(=O)O/C1=C(\C)[C@H]2O[C@@](C)([C@@H](OC(C)=O)CC(C)(C)[C@H](OC(C)=O)[C@H]1OC(C)=O)[C@@H](OC(C)=O)[C@]1(OC(C)=O)[C@@H]2[C@@H](OC(=O)c2ccccc2)[C@@H](C)[C@@H]1OC(C)=O
[2]
  INH: Active
[3]
  IC50: > 150 µM
[4]
  IC50: > 150 µM
[11]
  FC: 3.07
[12]
  FC: 1.81

## C/C1=C\[C@H]2[C@@H](OC(=O)c3ccccc3)[C@@H](C)[C@H](O)[C@]2(O)[C@H](O)[C@](C)(O)/C=C/C(C)(C)[C@H](O)C[C@H]1OC(=O)c1ccccc1
[6]
  INH: Not Active

## CC(=O)O/C1=C(\C)[C@@H](O)[C@H]2[C@@H](OC(=O)c3ccccc3)[C@@H](C)[C@H](OC(=O)c3ccccc3)[C@]2(OC(C)=O)[C@H](OC(C)=O)/C(C)=C/CC(C)(C)[C@H](OC(C)=O)[C@H]1OC(C)=O
[1]
  INH: Active
[2]
  INH: Active
[3]
  IC50: > 150 µM
[4]
  IC50: > 150 µM
[11]
  FC: 2.78
[12]
  FC: 1.37

## COc1ccc(CCN(C)CCCC(C#N)(c2ccc(OC)c(OC)c2)C(C)C)cc1OC (configuration not stated)
[10]
  k el at 100 µM: 0.000392 s⁻¹

## CC(=O)O/C1=C(\C)C(=O)[C@H]2[C@@H](OC(=O)c3ccccc3)[C@@H](C)[C@H](OC(C)=O)[C@]2(OC(C)=O)[C@H](OC(C)=O)/C(C)=C/CC(C)(C)[C@H](OC(C)=O)[C@H]1OC(C)=O
[1]
  INH: Active
[2]
  INH: Active

## CC(=O)O/C1=C(\C)[C@H]2O[C@](C)([C@@H](OC(C)=O)[C@]3(OC(C)=O)[C@@H]2[C@@H](OC(=O)c2ccccc2)[C@@H](C)[C@@H]3OC(C)=O)[C@H]2O[C@@H]2C(C)(C)[C@H](OC(C)=O)[C@H]1OC(C)=O
[1]
  FC: 3.65
[2]
  INH: Active
[3]
  IC50: 130 µM
[4]
  IC50: 55.6 µM

## C/C1=C\[C@H]2[C@@H](O)[C@@H](C)[C@H](O)[C@]2(O)[C@H](O)[C@](C)(O)/C=C/C(C)(C)[C@H](O)C[C@H]1O
[6]
  INH: Not Active

## CC(=O)O[C@@H]1CC(=O)/C(C)=C/[C@H]2C=C(C)C(=O)[C@]2(OC(C)=O)[C@H](O)[C@](C)(O)/C=C/C1(C)C
[6]
  INH: Not Active
